Compound activity deposited in PubChem BioAssay by Broad Institute.
T cruzi growth-1: blocks T. cruzi growth in NIH3T3 culture | T. cruzi beta-gal in NIH3T3, GalScreen luminescence, 90 h | inhibition, % at 8.34 µM | 77,000 compounds, 5.9% hits | AID 624255;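 active means mean inhibition above about 93%, with at least 55% of replicates each passing it, limit read from the data, passing the limit was not always enough; inconclusive means only one of those two conditions holds; inactive means neither condition holds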
IDH1 R132H inh: inhibitors of human IDH1 R132H. IDH1 R132H reductase, diaphorase/resazurin fluorescence, 60 min. inhibition, % at 10 µM. 70,000 compounds, 0.18% hits; in the data active means inhibition above about 34%; inconclusive means no clear call, values can overlap the other calls; inactive means below about 11%;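 further: 0% = DMSO and 100% = no enzyme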
KDM4C inh: blocks human GASC-1 (KDM4C) demethylase activity. GST-KDM4C 2-372, H3K9me3 peptide, LANCE TR-FRET. inhibition, % at 12.5 µM. 96,000 compounds, 0.15% hits. AID 720574;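 active means mean replicate inhibition above about 25%, with at least 55% of replicates also reaching it, limit read from the data, passing the limit was not always enough; inconclusive means only one of those two conditions met; inactive means neither condition met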
Target sequence (Q9H3R0 2-372 limits assumed): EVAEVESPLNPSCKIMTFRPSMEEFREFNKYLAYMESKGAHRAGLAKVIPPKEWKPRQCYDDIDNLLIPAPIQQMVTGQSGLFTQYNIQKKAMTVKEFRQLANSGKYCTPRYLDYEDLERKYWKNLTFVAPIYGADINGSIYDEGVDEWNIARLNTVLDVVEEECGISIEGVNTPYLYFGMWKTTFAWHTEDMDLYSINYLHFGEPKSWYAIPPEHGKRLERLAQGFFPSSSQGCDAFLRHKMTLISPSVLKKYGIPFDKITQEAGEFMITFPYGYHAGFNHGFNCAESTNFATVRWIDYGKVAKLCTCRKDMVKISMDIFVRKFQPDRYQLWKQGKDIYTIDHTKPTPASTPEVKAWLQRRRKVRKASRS
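Compound: one test concentration per compound; Material: GST-GASC-1 enzyme fragment 2-372; Amount: GASC-1 enzyme at 10 nM final in reaction; Also added: H3K9me3 peptide substrate, Fe(II), 2-oxoglutarate; Technique: LANCE TR-FRET; Times: 30 min demethylation and 1 h detection at room temperature.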
T cruzi growth-2: blocks T. cruzi growth in NIH3T3 host cells. 5,600 compounds, 72% hits. inhibition, % at 8.35 µM. T. cruzi beta-gal in NIH3T3, GalScreen luminescence, 90 h. shares compounds with T cruzi growth-1;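 active means mean replicate inhibition above about 95% and at least 55% of replicates individually reaching it, limit read from the data; inconclusive means only one of the two criteria is met; inactive means neither criterion is met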
T cruzi growth-3: Trypanosoma cruzi proliferation inhibition; shares compounds with T cruzi growth-1; T. cruzi beta-gal in NIH3T3, GalScreen luminescence, 90 h; inhibition, % at 2.09 µM; 5,600 compounds, 21% hits; AID 651740;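 active means mean inhibition above about 95%, with at least 55% of replicates also reaching it, limit read from the data; inconclusive means meets just one of the two conditions; inactive means meets neither condition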;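 further: plate controls were neutral control median for no effect and positive control median for full effect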
NIH3T3 tox: kills mouse NIH/3T3 fibroblasts; shares compounds with T cruzi growth-1; 5,600 compounds, 14% hits; NIH/3T3 viability, CellTiter-Glo ATP luminescence, 90 h; cytotoxicity (signal decrease), % at 8.35 µM;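 active means mean signal decrease across replicates above about 35% based on untreated-well scatter, with enough replicates individually passing, limit read from the data; inconclusive means no rule stated though some were filed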;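 further: 0% = median of neutral control wells and 100% = median of positive control wells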
NIH3T3 tox 2: NIH/3T3 (mouse) viability loss | shares compounds with T cruzi growth-1 | NIH/3T3 viability, CellTiter-Glo ATP luminescence, 90 h | inhibition, % at 24.9 µM | 5,600 compounds, 56% hits | AID 651744;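 active means mean loss of cell viability signal at or above a set limit, and enough replicates individually reaching it; inconclusive means meets only the mean limit or only the replicate share; inactive means meets neither condition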;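 further: 0% = median of neutral control wells and 100% = median of positive control wells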
An asterisk follows results filed as active. The entries come from a sample that favours hits as a whole.

For O=C(CN1CCOCC1)N1CCCCN2[C@H](CO)[C@H](c3ccc(C#Cc4ccccc4)cc3)[C@H]2C1 the results were T cruzi growth-1 98*, KDM4C inh 0, T cruzi growth-2 96*, T cruzi growth-3 25, NIH3T3 tox 11 and NIH3T3 tox 2 67*.
`N#CCC(=O)Cc1ccccc1[N+](=O)[O-]` gave IDH1 R132H inh 1.
`O=C(CN1CCN(S(=O)(=O)c2cccc([N+](=O)[O-])c2)CC1)Nc1cc(Cl)ccc1Cl` gave IDH1 R132H inh 0.
Screening CC(C)C#Cc1ccc2c(c1)O[C@H](CN(C)C(=O)c1cccnc1)[C@@H](C)CN([C@H](C)CO)S2(=O)=O returned T cruzi growth-1 92, IDH1 R132H inh 0 and KDM4C inh 3.
C[C@H]1CN([C@@H](C)CO)S(=O)(=O)c2ccc(-c3ccc(C#N)cc3)cc2O[C@H]1CN(C)C(=O)Nc1cc(F)ccc1F was read as T cruzi growth-1 122*, IDH1 R132H inh 6, KDM4C inh 0, T cruzi growth-2 102*, T cruzi growth-3 67, NIH3T3 tox 30 and NIH3T3 tox 2 84*.
Screening CCOC(=O)c1c(NC(=O)CN2C(=O)c3ccccc3S2(=O)=O)sc2c1CCCC2 returned IDH1 R132H inh 0.
`C[C@H]1CN([C@@H](C)CO)C(=O)c2cccc(NC(=O)Nc3ccccc3)c2O[C@@H]1CN(C)Cc1ccc(C(=O)Nc2ccccc2N)cc1` gave T cruzi growth-1 100*, KDM4C inh -1, T cruzi growth-2 101*, T cruzi growth-3 99*, NIH3T3 tox inconclusive and NIH3T3 tox 2 80*.
Screening COCC(=O)N1CC[C@@H]2[C@H]1c1cc(-c3cccc(OC)c3)ccc1N(C)[C@H]2CO returned T cruzi growth-1 96*, KDM4C inh 3, T cruzi growth-2 103*, T cruzi growth-3 106*, NIH3T3 tox -24 and NIH3T3 tox 2 -38.
For COc1cccc(C(=O)NC2(C(F)(F)F)C(=O)N(CC3CCCO3)C3=C2C(=O)CC(C)(C)C3)c1 (configuration not stated) the results were IDH1 R132H inh 0.
`C[C@H](CO)N1C[C@H](C)[C@H](CN(C)Cc2ccncc2)Oc2ccc(NC(=O)Nc3ccc4c(c3)OCO4)cc2C1=O` gave T cruzi growth-1 117*, IDH1 R132H inh 2, KDM4C inh 0, T cruzi growth-2 66, T cruzi growth-3 -20, NIH3T3 tox 26 and NIH3T3 tox 2 34*.
Screening C=C1[C@H]2CC[C@@]3(C)[C@H](c4ccoc4)OC(=O)C[C@]13O[C@H]1C[C@H](O)C(C)(C)[C@H](CC(=O)OC)[C@]12C returned IDH1 R132H inh 0.
For CCCNC(=O)N1C[C@H](C)[C@H](OC)CN(C)C(=O)c2cc(NC(=O)C3CCC3)ccc2OC[C@H]1C the results were T cruzi growth-1 -32, IDH1 R132H inh 0 and KDM4C inh 0.
For C[C@@H]1CCCCO[C@@H](CN(C)CC2CC2)[C@H](C)CN([C@@H](C)CO)C(=O)c2cc(NC(=O)Nc3ccc(C(F)(F)F)cc3)ccc2O1 the results were T cruzi growth-1 26 and KDM4C inh -1.
Screening OC[C@H]1[C@@H](c2ccc(-c3ccccc3)cc2)[C@H]2CN(CCC(F)(F)F)CCCCN21 returned T cruzi growth-1 89 and KDM4C inh -1.
C/C=C/c1ccc2c(c1)O[C@H](CN(C)Cc1ccc(F)cc1)[C@H](C)CN([C@@H](C)CO)S2(=O)=O was read as T cruzi growth-1 59, IDH1 R132H inh 0 and KDM4C inh -1.
Screening O=C(C1CC1)N1CCCCN2[C@H](CO)[C@H](c3ccc(-c4cccc(F)c4)cc3)[C@@H]2C1 returned T cruzi growth-1 inconclusive, KDM4C inh 0, T cruzi growth-2 105*, T cruzi growth-3 33, NIH3T3 tox 25 and NIH3T3 tox 2 inconclusive.
Screening O=C(O)CSc1nc2cc(N3CCOCC3)c(F)cc2[nH]1 returned IDH1 R132H inh 0.
For CCn1c2ccccc2c2cc(NC(=O)CN3C(=O)c4ccccc4C3=O)ccc21 the results were IDH1 R132H inh 0.
`C(=C\c1nn2c(Cn3cnc4ccccc43)nnc2s1)/c1ccccc1` gave IDH1 R132H inh 0.
Screening C[C@H](CO)N1C[C@H](C)[C@@H](CN(C)C)Oc2ncc(-c3ccccc3)cc2C1=O returned T cruzi growth-1 12, IDH1 R132H inh -2 and KDM4C inh -2.
For C[C@H](CO)N1C[C@H](C)[C@H](CN(C)C(=O)CC2CC2)Oc2cc(C#CCN(C)C)ccc2S1(=O)=O the results were T cruzi growth-1 76, IDH1 R132H inh 1 and KDM4C inh -1.
For C[C@H](CO)N1C[C@H](C)[C@@H](CN(C)C(=O)Nc2cccc3ccccc23)Oc2c(NC(=O)C3CCOCC3)cccc2C1=O the results were T cruzi growth-1 40, IDH1 R132H inh 0 and KDM4C inh 7.
Screening NC(=O)COc1ccc(/C=N/NC(=O)CCCCCCC(=O)NO)cc1 returned IDH1 R132H inh 0.
`Cc1nc(SCC(N)=O)c2c(C)c(C)sc2n1` gave IDH1 R132H inh 0.
Screening CC(=O)c1cccc(NC(=O)Nc2nn(Cc3c(F)cccc3Cl)cc2Br)c1 returned IDH1 R132H inh 0.
For CN(C)C(=O)c1cccc(-c2ccc3c(c2)[C@@H]2[C@@H](CCN2C(=O)C2CCCC2)[C@H](CO)N3)c1 the results were KDM4C inh 0.
`COc1cccc(-c2ccc3c(c2)O[C@H](CN(C)C(=O)C2CCC2)[C@H](C)CN([C@@H](C)CO)S3(=O)=O)c1` gave T cruzi growth-1 103*, IDH1 R132H inh -1, KDM4C inh 0, T cruzi growth-2 95*, T cruzi growth-3 58, NIH3T3 tox 57* and NIH3T3 tox 2 78*.
`COc1ccc(-c2ccc3c(c2)[C@@H]2[C@@H](CCN2S(=O)(=O)C2=NC(C)C=N2)[C@@H](CO)N3C)cc1` (some centres not stated) gave T cruzi growth-1 inconclusive, KDM4C inh 3, T cruzi growth-2 103*, T cruzi growth-3 80, NIH3T3 tox -17 and NIH3T3 tox 2 -1.
Cc1noc(C)c1S(=O)(=O)N(C)C[C@H]1OCCCC[C@@H](C)Oc2ccc(NC(=O)Nc3cccc4ccccc34)cc2C(=O)N([C@@H](C)CO)C[C@@H]1C was read as T cruzi growth-1 105*, IDH1 R132H inh -2, KDM4C inh -2, T cruzi growth-2 107*, T cruzi growth-3 67, NIH3T3 tox 17 and NIH3T3 tox 2 16.
